Calls of active or inactive are those of the source. The rule behind the calls is not given here.

Our source for the inhibition, IC50 and Activity values is ChEMBL document CHEMBL1143096, “Synthesis and antitumor activity of benzils related to combretastatin A-4” (Bioorg Med Chem Lett, 2008).

Experiment [1] in a line: Inhibition of tubulin assembly at 13 uM.
For experiment [2], the system named is HCT-116. Briefly: Cytotoxicity against human HCT116 cells. It counts as functional, cell-based. The method in brief:
(§1)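 Growth inhibition assay; IC50 taken as the sample concentration producing 50% reduction in cell growth, each drug concentration tested in triplicate.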

A short description of experiment [3]: Inhibition of tubulin assembly at 130 uM.
Experiment [4] is described as follows: Inhibition of tubulin assembly.
Experiment [5] is described as follows: Cytotoxicity against human H1299 cells. It counts as functional, cell-based. The conditions noted are these: NCI-H1299. Put shortly:
as §1

For experiment [6], the system named is HUVEC. As to the kind of experiment: Cytotoxicity against HUVEC. It is filed as cell-based. The settings on record: Homo sapiens. Put shortly:
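HUVEC proliferation measured after 72 h incubation; IC50 derived for growth inhibition.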

Experiment [7] is described as follows: Cell cycle arrest in human H1299 cells assessed as accumulation at G2/M phase at 50 nM after 24 hrs by flow cytometry. It is filed as functional, cell-based. The settings on record: NCI-H1299. The method in brief:
(§2)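 Flow cytometry of cellular DNA content after 24 h exposure to 10, 20 or 50 nM; percentage of cells in G2/M phase reported, DMSO vehicle control; data representative of three independent experiments.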
For orientation: A flow cytometer gives signals particle by particle.

In the next experiment the test system is K562. As to the kind of experiment: Cytotoxicity against human K562 cells. It counts as functional, cell-based.
Experiment [8] has as its system HCT-116. Briefly: Cell cycle arrest in human HCT116 cells assessed as accumulation at G2/M phase at 10 nM after 24 hrs by flow cytometry. It is filed as functional. The method in brief:
as §2

The subject of experiment [9] is HCT-116. As to the kind of experiment: Induction of apoptosis in human HCT116 cells after 24 hrs by caspase activation assay. It is filed as functional, cell-based. Put shortly: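 Cells treated with 10, 50 and 100 nM for 24 h; caspase 3 and 7 activities measured by standard caspase cleavage assay.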
In experiment [10] the test system is HCT-116. As to the kind of experiment: Cell cycle arrest in human HCT116 cells assessed as accumulation at G2/M phase at 50 nM after 24 hrs by flow cytometry. It is filed as functional. Put shortly:
as §2

Experiment [11] relates to HCT-116. As to the kind of experiment: Cell cycle arrest in human HCT116 cells assessed as accumulation at G2/M phase at 20 nM after 24 hrs by flow cytometry. It is filed as functional. The method in brief: as §2
The test system of experiment [12] is HUVEC. Briefly: Disruption of integrity of newly formed blood vessels of HUVEC at 100 nM after 3 hrs by tube formation assay. It counts as functional, cell-based. The settings on record: Homo sapiens, Blood vessel. The method in brief:
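HUVEC seeded on Matrigel; 24 h later, compound (100 nM) or vehicle added to formed cords; images taken 3 h after addition to assess network integrity.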

Experiment [13] can be described thus: Cell cycle arrest in human H1299 cells assessed as accumulation at G2/M phase at 10 nM after 24 hrs by flow cytometry. It counts as functional, cell-based. The conditions noted are these: NCI-H1299. The method in brief:
as §2

A further experiment has as its system MDA-MB-231. Briefly: Cytotoxicity against human MDA-MB-231 cells. It counts as functional, cell-based.
Experiment [14] can be described thus: Cell cycle arrest in human H1299 cells assessed as accumulation at G2/M phase at 20 nM after 24 hrs by flow cytometry. It is filed as functional, cell-based. The conditions noted are these: NCI-H1299. The method in brief:
as §2

A word on the inhibition: it is the relative decrease from the control value, in per cent. Lower therefore signals a response near the control. The IC50 is the concentration that inhibits the measured activity by half. Lower therefore signals higher potency. For `COc1ccc(C(=O)C(=O)c2cc(OC)c(OC)c(OC)c2)cc1NC(C)=O`, the inhibition in experiment [1] and in [3] was 45% in each case. In the experiment with HCT-116 [2], this compound returned an IC50 of 0.35 µM.
Regarding `COc1ccc(C(=O)C(=O)c2cc(OC)c(OC)c(OC)c2)cc1OC`, the figures for the inhibition in experiment [1] and in experiment [3] were 52% and 85%, respectively. Besides, the results for the IC50 (in [4]; in the experiment with HCT-116 [2]) were 63 µM and 0.3 µM, respectively.
With `COc1ccc(C(=O)C(=O)c2cc(OC)c(OC)c(OC)c2)cc1`, the inhibition in experiment [1] was 58%; in [3] it was 89%. Besides, the IC50 in experiment [4] came out at 21 µM; in the experiment with HCT-116 [2], 0.3 µM.
Turning to `COc1ccc(/C=C\c2cc(OC)c(OC)c(OC)c2)cc1O` [COMBRETASTATIN A4], the inhibition in [1] is 77%; in experiment [3] it was 88%. The IC50 is 0.0018 µM in the experiment on HCT-116 [2], 0.005 µM in [5] and 0.0025 µM in the experiment on HUVEC [6].
For the compound `COc1cc(C(=O)C(=O)c2ccc(C#N)cc2)cc(OC)c1OC`, the result with HCT-116 [2] was inactive. For the same compound, the inhibition in [3] came out at 28%.
Regarding `COc1cc(C(=O)C(=O)c2ccc3ccccc3c2)cc(OC)c1OC`, the inhibition was found to be 23% in experiment [1] and 80% in [3]. Moreover, the IC50 with HCT-116 [2] is 3 µM.
On the same counts, the results for `COc1cc(C(=O)C(=O)c2cccc(O)c2)cc(OC)c1OC` are 42%, 69% and 2 µM.
For `COc1ccc(C(=O)C(=O)c2cc(OC)c(OC)c(OC)c2)cc1N`, the inhibition amounted to 82% in experiment [1] and 88% in experiment [3]. For the same compound, the Activity was found to be 16.5% in experiment [7]; 13% in the experiment with HCT-116 [8]; 28% in the experiment on HCT-116 [10]; 15.9% in the experiment with HCT-116 [11]; 11.7% in experiment [13]; 12.2% in experiment [14]. The half-maximal inhibitory concentration (IC50) in [4] turned out to be 5 µM; with HCT-116 [2] it was 0.038 µM; in the experiment on K562 it was 0.02 µM; in [5], 0.05 µM; with HUVEC [6], 0.04 µM; in the experiment with MDA-MB-231, 0.03 µM. Besides, the result in the experiment on HCT-116 [9] and with HUVEC [12] was Active.
As for `COc1ccc(C(=O)C(=O)c2cc(OC)c(OC)c(OC)c2)cc1OC(C)=O`, the IC50 in the experiment with HCT-116 [2] is 0.04 µM; in the experiment on K562 it was 0.025 µM; in [5] it was 0.03 µM; in the experiment on MDA-MB-231, 0.04 µM. The compound further displayed an inhibition in [3] of 14%.
Regarding `COc1cc(C(=O)C(=O)c2ccccc2C#N)cc(OC)c1OC`, the inhibition was found to be 12% in experiment [1] and 0% in experiment [3]. Further, the outcome in the experiment with HCT-116 [2] was inactive.
`COc1ccc(C(=O)C(=O)c2cc(OC)c(OC)c(OC)c2)cc1F`: the inhibition in experiment [1] came to 47%; in experiment [3], 73%. Besides, it took 0.7 µM to reach half-maximal inhibition in the experiment with HCT-116 [2] (IC50).
Turning to `COc1cc(C(=O)C(=O)c2cnc3ccccc3c2)cc(OC)c1OC`, the results for the inhibition in experiment [1] and in [3] were 35% and 58%, respectively. The outcome in the experiment with HCT-116 [2] was inactive.
On to `COc1ccc(C(=O)C(=O)c2cc(OC)c(OC)c(OC)c2)cc1O`, for which the inhibition in experiment [1] came out at 65%; in experiment [3], 73%. The Activity was 27.7% in [7]; 11% with HCT-116 [8]; 22.8% in the experiment on HCT-116 [10]; 18.5% with HCT-116 [11]; 11.4% in [13]; 15% in experiment [14]. Further, the half-inhibitory concentration (IC50) in [4] came out at 1.5 µM; in the experiment on HCT-116 [2] it was 0.035 µM; in the experiment on K562, 0.025 µM; in experiment [5], 0.03 µM; in the experiment on HUVEC [6], 0.035 µM; in the experiment on MDA-MB-231, 0.04 µM. Further, the outcome in the experiment with HCT-116 [9] was Active.
Regarding `COc1cc(C(=O)C(=O)c2ccccn2)cc(OC)c1OC`, the outcome in the experiment with HCT-116 [2] was inactive. The inhibition in experiment [3] was found to be 23%.
Regarding `COc1cc(C(=O)C(=O)c2ccccc2)cc(OC)c1OC`, the inhibition stood at 34% in experiment [1] and 79% in experiment [3]. In the experiment on HCT-116 [2], this compound gave an IC50 of 3 µM.
